Data from the RNAGym collection of RNA variant scans (doi:10.1126/science.aae0568).
Variants at the floor of the assay were thinned out.

B1: tRNA (parent)
chain: GUUCCGUUGGCGUAAUGGUAACGCGUCUCCCUCCUAAGGAGAAGACUGCGGGUUCGAGUCCCGUACGGAACG

Variants of: B1
Assay: yeast fitness relative to wild type (ratio to wild type); higher = fitter; tRNA-Arg(CCU), competitive growth, 37 C, YPD
In short: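 Start and end populations of a pooled competition were compared by 100-nucleotide paired-end sequencing of gene amplicons. The Saccharomyces cerevisiae strains carried tRNA-Arg(CCU) gene variants at the native genomic locus, synthesised with a 3% per-site mutation rate at 69 sites, and competed in YPD at 37°C for 24 hours in six parallel replicates. Darwinian fitness relative to wild type was based on the change in genotype frequencies. Genotypes required ≥ 100 starting reads, and estimates < 0.5 were set to 0.5.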

Compared with A43C A45U C61A C62U C66U, G10C C24G C46U A69U is higher in yeast fitness: at most 0.5 for the first, 0.569 for the second.

First: G25A G41A C60G C62G A65G
Second: C27U A57U G58C
The yeast fitness of the first is lower: at most 0.5 for the first, 0.667 for the second.

Going from C31A G51C C55G A57U C66U to A14G C29G C31U A70G, the yeast fitness falls from 0.564 to at most 0.5.

Going from C4G G68C to U2C C33U A69U, the yeast fitness falls from 0.971 to at most 0.5.

Compared with C62U U64C, G6C A36C U64A is lower in yeast fitness: 1.02 for the first, 0.539 for the second.

C5U C22U C27G A65U and A21U C34A G56C G63A U64C G67C cannot be ordered by yeast fitness: at most 0.5 for the first, at most 0.5 for the second.

Going from C11G G23C G39A to C22G U26A, the yeast fitness rises from 0.525 to 1.08.

Going from U7A G67U to A15C G18A C24G C55A, the yeast fitness falls from 0.771 to at most 0.5.

Compared with G9A A21U A36G A40C A69U, C4A C27U U28G C33G A36G is higher in yeast fitness: at most 0.5 for the first, 0.533 for the second.

Compared with G10A A21U C33A G68C, C5U G12A G48A is higher in yeast fitness: 0.607 for the first, 1.18 for the second.

First: A42U U53C
Second: C24U U26C G58A
The yeast fitness of the first is lower: 0.732 for the first, 1.01 for the second.

U13A C22G C27G C31G C61G A69U and A15G U28C C30U A36C A45U G50C cannot be ordered by yeast fitness: at most 0.5 for the first, at most 0.5 for the second.

Compared with G10A C24A C30A C31G A43U, C11G G39C G50C is higher in yeast fitness: at most 0.5 for the first, 0.545 for the second.

C5U A21C C31G G68C and U2G G12A A15U C24G U53A U64A cannot be ordered by yeast fitness: at most 0.5 for the first, at most 0.5 for the second.

First: G25C G41C C46U
Second: G9C A14G U16G G23A C33A G44A
The yeast fitness of the first is higher: 0.579 for the first, at most 0.5 for the second.

Compared with G39C G48C G63C C66G, C49A G67U is higher in yeast fitness: at most 0.5 for the first, 0.746 for the second.

Going from G23A C30U C33A A43G G48C A57G to A14C C22U U32A C34U C66U, the yeast fitness rises from at most 0.5 to 0.576.

Compared with G18U C34U, A15G C22G is higher in yeast fitness: at most 0.5 for the first, 0.893 for the second.

U7C A20G C24U C49A G67C and U3A C4G G9A C11G cannot be ordered by yeast fitness: at most 0.5 for the first, at most 0.5 for the second.

First: C5G U47A G56U G58C
Second: G23C G41A A45C A65C
The yeast fitness of the first is lower: at most 0.5 for the first, 0.583 for the second.

Going from G10A U13A C24A to G17A C22A A45C C46U C49U, the yeast fitness falls from 0.582 to at most 0.5.

First: U3G G18A A65U
Second: C5G A15G
The yeast fitness of the first is lower: 0.548 for the first, 0.819 for the second.

G10C C34G G63A A69U A70C and U3C U19A C22U G63A cannot be ordered by yeast fitness: at most 0.5 for the first, at most 0.5 for the second.

Going from A37C A40G U47C to A43U G51C A57C C60G G67A, the yeast fitness rises from at most 0.5 to 0.663.

Compared with A14G G48C, U2G C4U G52C is lower in yeast fitness: 0.701 for the first, 0.516 for the second.

G38C A43G C60U C62U A70C and U2G G18A C27A C30U A65U cannot be ordered by yeast fitness: at most 0.5 for the first, at most 0.5 for the second.

First: G50A A57G
Second: C4A C5U C22U C34A C62U A70U
The yeast fitness of the first is higher: 0.944 for the first, at most 0.5 for the second.

G6A G9C G44C C66U and C22G G25C U35C A37G A65U cannot be ordered by yeast fitness: at most 0.5 for the first, at most 0.5 for the second.

Going from C5U G17C C24G G38C to G6A A14G C24A A36G A45U, the yeast fitness falls from 0.609 to at most 0.5.

Compared with A43C G44A U59A, A40C C55A is lower in yeast fitness: 0.593 for the first, 0.556 for the second.

C27U U28A U32A C34U A36C U47C C55A and G10A U28C C60G cannot be ordered by yeast fitness: at most 0.5 for the first, at most 0.5 for the second.

Compared with U2G A42C U47A G63C A69C, C61G G67U is higher in yeast fitness: 0.558 for the first, 0.61 for the second.

U19A U28A C31G A43G A45G and C22U C30G A36U C46G cannot be ordered by yeast fitness: at most 0.5 for the first, at most 0.5 for the second.

Going from G9A A14C C22G U54C C66U to G12C A45U C62G A65G, the yeast fitness rises from at most 0.5 to 0.604.

C24G U59A A70U and U7A G9C G17C C29G C33G G41C C66U cannot be ordered by yeast fitness: at most 0.5 for the first, at most 0.5 for the second.

U19G C22G C34U G68C and C27A A36C A42U cannot be ordered by yeast fitness: at most 0.5 for the first, at most 0.5 for the second.

C4G G23C C61G and A14C A21C C46A C49U cannot be ordered by yeast fitness: at most 0.5 for the first, at most 0.5 for the second.

Going from U7A A14C A20G C27U A45U G67A to C27U G52A, the yeast fitness rises from at most 0.5 to 0.7.

Going from C11A C30U C33G U64C to C11U C46U A65U A69U, the yeast fitness rises from at most 0.5 to 0.54.

U16A G41C A45C and A21U C31A G39C C66U cannot be ordered by yeast fitness: at most 0.5 for the first, at most 0.5 for the second.

Compared with A20G G38C C46U G63U, G12A U19C A21C is higher in yeast fitness: at most 0.5 for the first, 0.685 for the second.

U28C G39C G44C C46U and C22G C31U U53A cannot be ordered by yeast fitness: at most 0.5 for the first, at most 0.5 for the second.

First: C4G C22U C34G A36U G67A
Second: U28C G38C
The yeast fitness of the first is lower: at most 0.5 for the first, 0.579 for the second.

U35G A40G C49G and A15C C24U C66U cannot be ordered by yeast fitness: at most 0.5 for the first, at most 0.5 for the second.

Compared with C29G G44A G56C C62A G67C, C24U G63C is higher in yeast fitness: at most 0.5 for the first, 0.771 for the second.

U16C C31A G51A and U2G C33A C49G U64C G67C cannot be ordered by yeast fitness: at most 0.5 for the first, at most 0.5 for the second.

Compared with G23C C30G C46U A65G A70U, C11A C22G C29G C62U is lower in yeast fitness: 0.63 for the first, 0.57 for the second.

U35C C55A C60U A69U and U2C G23C U28C A43U C60A cannot be ordered by yeast fitness: at most 0.5 for the first, at most 0.5 for the second.

Going from C5U U7C C46U to C24U A45G A69U, the yeast fitness rises from 0.728 to 0.888.

Going from A37C A42U to C22A C24G A36C, the yeast fitness falls from 0.809 to at most 0.5.

First: C29G C33U A37G A40C
Second: A45U C66U
The yeast fitness of the first is lower: at most 0.5 for the first, 0.979 for the second.

Compared with U2A C5A C55U, G6C U13G is higher in yeast fitness: at most 0.5 for the first, 0.56 for the second.

Compared with U2C A37U A40C, C4U A20G A45U C49U C61U C62G A69C is lower in yeast fitness: 0.633 for the first, at most 0.5 for the second.

U19C G50A C55A and G25C C29A G48C C60A cannot be ordered by yeast fitness: at most 0.5 for the first, at most 0.5 for the second.

First: A20G U64G G68A A70C
Second: C4U C30A G50U
The yeast fitness of the first is lower: at most 0.5 for the first, 0.715 for the second.

Going from G6C A36U G39A to U28G A40U, the yeast fitness rises from at most 0.5 to 0.843.

Going from C5U U26C A69C to C29U G51C, the yeast fitness falls from 0.655 to 0.57.

Going from C11G A21U C30A G44A G52C A65U to C5G U7C A36C A57U C61A C66G, the yeast fitness falls from 0.507 to at most 0.5.

Going from C46U C60U A65C to C30A C60U C66U, the yeast fitness falls from 0.589 to at most 0.5.

Compared with A21G C33U C49A, C11U A15U C46U is higher in yeast fitness: 0.502 for the first, 0.741 for the second.

First: A14U G25A C30G C62G
Second: C22A C33G A43C
The yeast fitness of the first is lower: at most 0.5 for the first, 0.55 for the second.

C4G C5A U16A G17A G50A and C4A U7A U8A U35C C60A cannot be ordered by yeast fitness: at most 0.5 for the first, at most 0.5 for the second.

Going from C5U A15U U19C to U26A C55U, the yeast fitness falls from 0.672 to 0.65.

First: G6A G51A C62U
Second: C61A G68A
The yeast fitness of the first is lower: 0.643 for the first, 0.716 for the second.

U3A C4U G25C A69C and U3A U16C C33G C62U cannot be ordered by yeast fitness: at most 0.5 for the first, at most 0.5 for the second.

First: A15C C46U G51A C66A
Second: C5G C46A A57G
The yeast fitness of the first is lower: at most 0.5 for the first, 0.705 for the second.

Compared with U26A C49G, C4U G56A is higher in yeast fitness: 0.616 for the first, 0.934 for the second.

First: C24A U64C
Second: G18A U59A
The yeast fitness of the first is lower: 0.706 for the first, 0.76 for the second.

Compared with G12C U13A G23A A37C C61U, G48C G52C C55U is lower in yeast fitness: 0.586 for the first, at most 0.5 for the second.

A14U C29U A37U C49A G67A and G12A G18A U19C C55U A57C G58C G63A cannot be ordered by yeast fitness: at most 0.5 for the first, at most 0.5 for the second.

Compared with G10C C27A A42U C46G, C5U C30G U64A is higher in yeast fitness: at most 0.5 for the first, 0.578 for the second.

Compared with C4U U7C G23A A40U A42C C60A, U59A is higher in yeast fitness: at most 0.5 for the first, 0.973 for the second.

U7C A43G U47C U59C and C49U C55G G63A cannot be ordered by yeast fitness: at most 0.5 for the first, at most 0.5 for the second.

First: G10C A14U U19C C60A G68C
Second: G52A G56U
The yeast fitness of the first is lower: at most 0.5 for the first, 0.554 for the second.

Compared with A20G C29G C49U G68A, A36C C55U C60G is higher in yeast fitness: at most 0.5 for the first, 0.781 for the second.

First: G6A A21G C33G A57U C62U
Second: U2G C24A C46A A69U
The yeast fitness of the first is lower: at most 0.5 for the first, 0.774 for the second.

Going from C5A A14U A15C C24G U26A to G52C U59A, the yeast fitness falls from 0.78 to 0.598.

First: U3C U19A A57G
Second: U13A A14G C66U G68C
The yeast fitness of the first is higher: 0.624 for the first, at most 0.5 for the second.

First: A36U A65C
Second: A14C U19G G44C C62G
The yeast fitness of the first is higher: 0.596 for the first, at most 0.5 for the second.

Going from U16A A42U to G39C G48C A69C, the yeast fitness falls from 0.907 to 0.57.

G17C C46G G68A and C5U C24U G52U C55A cannot be ordered by yeast fitness: at most 0.5 for the first, at most 0.5 for the second.

C5A A14U G50A A57U A70G and C5A C60G C66U G67A cannot be ordered by yeast fitness: at most 0.5 for the first, at most 0.5 for the second.

First: A20U C60A
Second: C24U A37G A43G
The yeast fitness of the first is higher: 0.609 for the first, 0.516 for the second.

With G6C A40G the yeast fitness was 0.767.
